Experimental data: ChEMBL document CHEMBL1687824, “Overexpression of patA and patB, which encode ABC transporters, is associated with fluoroquinolone resistance in clinical isolates of Streptococcus pneumoniae” (2011)
≈ marks a conversion by molar mass, not a printed value.

Tests used:
[1] = test system: Streptococcus pneumoniae; experiment: Antibacterial activity against wild type Streptococcus pneumoniae R6 by standardized agar doubling dilution method in presence of 50 uM sodium orthovanadate efflux pump inhibitor; type: functional
Outline: (§1)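 MIC by agar doubling dilution following BSAC guidelines. Strains grown in brain heart infusion broth 24 h at 37°C in 5% CO2. Where an efflux pump inhibitor applies, MIC redetermined with reserpine at 20 μg/ml or sodium orthovanadate at 50 μM. Synergy taken as a fall in MIC of ≥2 dilutions with inhibitor present. Dye resistance defined relative to R6 (both dyes ≥2 dilutions higher).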

[2] = test system: Streptococcus pneumoniae; experiment: Antibacterial activity against wild type Streptococcus pneumoniae M4 NCTC 7465 type 1 by standardized agar doubling dilution method; type: functional; outline: as §1
[3] = test system: Streptococcus pneumoniae; experiment: Antibacterial activity against dye-resistant Streptococcus pneumoniae by standardized agar doubling dilution method in presence of 20 ug/ml reserpine efflux pump inhibitor; type: functional; outline: as §1
[4] = test system: Streptococcus pneumoniae; experiment: Antibacterial activity against Streptococcus pneumoniae M50B overexpressing patA, patB and inactivated patB with single mutation by standardized agar doubling dilution method; type: functional
Outline: (§2)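 MICs were determined by agar doubling dilution following BSAC guidelines, with no efflux inhibitor. Strains were grown in brain heart infusion broth for 24 h at 37°C in 5% CO2. Species identity was confirmed by Gram stain, optochin sensitivity and capsule test. Control strain R6 was tested alongside.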

[5] = test system: Streptococcus pneumoniae; experiment: Antibacterial activity against Streptococcus pneumoniae M305 overexpressing patA, patB and inactivated patB with single mutation by standardized agar doubling dilution method; type: functional
Outline: (§3)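 MICs determined by BSAC standardized agar doubling dilution. Strains were grown in brain heart infusion broth for 24 h at 37°C in 5% CO2. Inhibitor arms had reserpine at 20 μg/ml or sodium orthovanadate at 50 μM in the agar. Mutants were made by transforming magellan2 insertion amplimers into clinical isolates and selecting on spectinomycin 100 mg/liter, with a no-DNA spontaneous-mutation control.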

[6] = test system: Streptococcus pneumoniae; experiment: Antibacterial activity against fluoroquinolone, dye-resistant Streptococcus pneumoniae M87 overexpressing patA, patB by standardized agar doubling dilution method; type: functional; outline: as §1
[7] = test system: Streptococcus pneumoniae; experiment: Antibacterial activity against Streptococcus pneumoniae M310 overexpressing patA, patB and inactivated patB with single mutation by standardized agar doubling dilution method; type: functional; outline: as §3
[8] = test system: Streptococcus pneumoniae; experiment: Antibacterial activity against Streptococcus pneumoniae M317 overexpressing patA, patB and inactivated patB with single mutation by standardized agar doubling dilution method; type: functional; outline: as §2
[9] = test system: Streptococcus pneumoniae; experiment: Antibacterial activity against Streptococcus pneumoniae M302 overexpressing patA, patB and inactivated patA with single mutation by standardized agar doubling dilution method; type: functional; outline: as §3
[10] = test system: Streptococcus pneumoniae; experiment: Antibacterial activity against Streptococcus pneumoniae M306 overexpressing patA, patB and inactivated patB with single mutation by standardized agar doubling dilution method; type: functional; outline: as §3
[11] = test system: Streptococcus pneumoniae; experiment: Antibacterial activity against fluoroquinolone-resistant Streptococcus pneumoniae M98 FQ-R overexpressing patA, patB by standardized agar doubling dilution method; type: functional
Outline: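 Clinical S. pneumoniae isolates grown in BHI broth 24 h at 37°C in 5% CO2. MICs by agar doubling dilution per BSAC guidelines, alone or with efflux inhibitor reserpine (20 μg/ml) or sodium orthovanadate (50 μM). Synergy defined as ≥2-dilution MIC reduction in presence of inhibitor.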

[12] = test system: Streptococcus pneumoniae; experiment: Antibacterial activity against Streptococcus pneumoniae M303 overexpressing patA, patB and inactivated patA with single mutation by standardized agar doubling dilution method; type: functional; outline: as §3
[13] = test system: Streptococcus pneumoniae; experiment: Antibacterial activity against fluoroquinolone, dye-resistant Streptococcus pneumoniae M42 overexpressing patA, patB by standardized agar doubling dilution method in presence of 20 ug/ml reserpine efflux pump inhibitor; type: functional; outline: as §1
[14] = test system: Streptococcus pneumoniae; experiment: Antibacterial activity against Streptococcus pneumoniae M87A overexpressing patA, patB and inactivated patA with single mutation by standardized agar doubling dilution method in presence of 20 ug/ml reserpine efflux pump inhibitor; type: functional
Outline: (§4)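 MICs were determined by BSAC agar doubling dilution in the presence of reserpine at 20 μg/ml. Strains were grown in BHI broth for 24 h at 37°C in 5% CO2, with R6 as control. Synergy was defined as an MIC drop of ≥2 dilutions with the inhibitor.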

[15] = test system: Streptococcus pneumoniae; experiment: Antibacterial activity against Streptococcus pneumoniae M311 overexpressing patA, patB and inactivated patA with single mutation by standardized agar doubling dilution method in presence of 20 ug/ml reserpine efflux pump inhibitor; type: functional; outline: as §3
[16] = test system: Streptococcus pneumoniae; experiment: Antibacterial activity against Streptococcus pneumoniae M317 overexpressing patA, patB and inactivated patB with single mutation by standardized agar doubling dilution method in presence of 20 ug/ml reserpine efflux pump inhibitor; type: functional; outline: as §4
[17] = test system: Streptococcus pneumoniae; experiment: Antibacterial activity against fluoroquinolone-resistant Streptococcus pneumoniae M97 FQ-R overexpressing patA, patB by standardized agar doubling dilution method in presence of 20 ug/ml reserpine efflux pump inhibitor; type: functional
Outline: (§5)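 MIC by agar doubling dilution per BSAC guidelines; strains pregrown in brain heart infusion broth 24 h, 37°C, 5% CO2. MICs measured alone and with efflux pump inhibitors reserpine (20 μg/ml) or sodium orthovanadate (50 μM); synergy defined as ≥2-dilution MIC reduction in presence of inhibitor.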

[18] = test system: Streptococcus pneumoniae; experiment: Antibacterial activity against Streptococcus pneumoniae M300 overexpressing patA, patB and inactivated patA with single mutation by standardized agar doubling dilution method in presence of 20 ug/ml reserpine efflux pump inhibitor; type: functional; outline: as §3
[19] = test system: Streptococcus pneumoniae; experiment: Antibacterial activity against Streptococcus pneumoniae M46B overexpressing patA, patB and inactivated patB with single mutation by standardized agar doubling dilution method in presence of 20 ug/ml reserpine efflux pump inhibitor; type: functional; outline: as §4
[20] = test system: Streptococcus pneumoniae; experiment: Antibacterial activity against Streptococcus pneumoniae M50B overexpressing patA, patB and inactivated patB with single mutation by standardized agar doubling dilution method in presence of 50 uM sodium orthovanadate efflux pump inhibitor; type: functional
Outline: (§6)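 MICs were determined by BSAC agar doubling dilution in the presence of sodium orthovanadate at 50 μM. Cultures were grown in BHI broth for 24 h at 37°C in 5% CO2, with R6 as control. Synergy was defined as an MIC reduction of ≥2 dilutions with the inhibitor present.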

[21] = test system: Streptococcus pneumoniae; experiment: Antibacterial activity against Streptococcus pneumoniae M301 overexpressing patA, patB and inactivated patA with single mutation by standardized agar doubling dilution method in presence of 50 uM sodium orthovanadate efflux pump inhibitor; type: functional; outline: as §3
[22] = test system: Streptococcus pneumoniae; experiment: Antibacterial activity against Streptococcus pneumoniae M310 overexpressing patA, patB and inactivated patB with single mutation by standardized agar doubling dilution method in presence of 50 uM sodium orthovanadate efflux pump inhibitor; type: functional; outline: as §3
[23] = test system: Streptococcus pneumoniae; experiment: Antibacterial activity against Streptococcus pneumoniae M317 overexpressing patA, patB and inactivated patB with single mutation by standardized agar doubling dilution method in presence of 50 uM sodium orthovanadate efflux pump inhibitor; type: functional; outline: as §6
[24] = test system: Streptococcus pneumoniae; experiment: Antibacterial activity against fluoroquinolone-resistant Streptococcus pneumoniae M100 FQ-R overexpressing patA, patB by standardized agar doubling dilution method in presence of 50 uM sodium orthovanadate efflux pump inhibitor; type: functional; outline: as §5
[25] = test system: Streptococcus pneumoniae; experiment: Antibacterial activity against Streptococcus pneumoniae M46A overexpressing patA, patB and inactivated patA with single mutation by standardized agar doubling dilution method in presence of 50 uM sodium orthovanadate efflux pump inhibitor; type: functional; outline: as §6
[26] = test system: Streptococcus pneumoniae; experiment: Antibacterial activity against Streptococcus pneumoniae M309 overexpressing patA, patB and inactivated patB with single mutation by standardized agar doubling dilution method in presence of 50 uM sodium orthovanadate efflux pump inhibitor; type: functional; outline: as §3
[27] = test system: Streptococcus pneumoniae; experiment: Antibacterial activity against Streptococcus pneumoniae M298 overexpressing patA, patB and inactivated patA with single mutation by standardized agar doubling dilution method

For `O=C(O)c1cn(C2CC2)c2cc(N3CCNCC3)c(F)cc2c1=O` [CIPROFLOXACIN], the MIC [1] was 0.1 µg/mL, the MIC [2] was 1 µg/mL (≈ 3.02 µM) and the MIC90 [3] was 0.5 µg/mL. The MIC [4] was 4 µg/mL (≈ 12.1 µM), the MIC [5] was 8 µg/mL (≈ 24.1 µM) and the MIC [6] was 32 µg/mL (≈ 96.6 µM). For the same compound, the MIC [7] was 4 µg/mL (≈ 12.1 µM), the MIC [8] was 8 µg/mL (≈ 24.1 µM) and the MIC [9] was 4 µg/mL (≈ 12.1 µM). The MIC [10] was 4 µg/mL (≈ 12.1 µM), the MIC [11] was 32 µg/mL (≈ 96.6 µM) and the MIC [12] was 2 µg/mL (≈ 6.04 µM). For the same compound, the MIC [13] was 32 µg/mL, the MIC [14] was 8 µg/mL and the MIC [15] was 4 µg/mL. For the same compound, the MIC [16] was 8 µg/mL, the MIC [17] was 4 µg/mL and the MIC [18] was 2 µg/mL. It also gave an MIC [19] of 0.12 µg/mL, an MIC [20] of 4 µg/mL and an MIC [21] of 8 µg/mL. The MIC [22] was 2 µg/mL, the MIC [23] was 8 µg/mL and the MIC [24] was 1 µg/mL. It also gave an MIC [25] of 0.12 µg/mL, an MIC [26] of 2 µg/mL and an MIC [27] of 8 µg/mL (≈ 24.1 µM).

With `CC[n+]1c(-c2ccccc2)c2cc(N)ccc2c2ccc(N)cc21.[Br-]` [HOMIDIUM BROMIDE] the MIC [1] was 0.1 µg/mL, the MIC [2] was 2 µg/mL and the MIC [3] was 0.5 µg/mL. For the same compound, the MIC90 [3] was 0.5 µg/mL, the MIC [4] was 0.5 µg/mL and the MIC [5] was 0.5 µg/mL. For the same compound, the MIC [6] was 4 µg/mL, the MIC [7] was 16 µg/mL and the MIC [8] was 0.5 µg/mL. It also gave an MIC [9] of 0.5 µg/mL, an MIC [10] of 0.25 µg/mL and an MIC [11] of 4 µg/mL. For the same compound, the MIC [12] was 1 µg/mL, the MIC [13] was 0.5 µg/mL and the MIC [14] was 0.5 µg/mL. It also gave an MIC [15] of 0.5 µg/mL, an MIC [16] of 0.5 µg/mL and an MIC [17] of 0.5 µg/mL. It also gave an MIC [18] of 0.5 µg/mL, an MIC [19] of 0.5 µg/mL and an MIC [20] of 0.5 µg/mL. For the same compound, the MIC [21] was 0.25 µg/mL, the MIC [22] was 8 µg/mL and the MIC [23] was 0.5 µg/mL. For the same compound, the MIC [24] was 1 µg/mL, the MIC [25] was 0.5 µg/mL and the MIC [26] was 8 µg/mL. The MIC [27] was 0.5 µg/mL.
